Screens from PubChem BioAssay.
KCC2 mod: KCC2 (human) Cl- transport modulation; Q9H2X9; KCC2 cells, thallium flux FluoZin-2 fluorescence; B-score of Tl+ flux slope (higher = more flux/activation; lower = inhibition) at 10 µM; hit rate 2.2% among 190,000; AID 1456;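 active = thallium flux slope and its plate-corrected score both differing from the plate sample mean at a set confidence after two filtering rounds, in either direction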;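 also: slope of fluorescence scaled to starting intensity during 10 to 20 s after thallium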
Diaph act CS: diaphorase activation or chemical reduction counter-screen | AID 1229 | activation factor at 20 µM | Diaphorase/resazurin coupled assay, resorufin fluorescence, 16 min; hits give high values; 1 = vehicle wells, 0 = NADH-free wells | hit rate 0.005% among 190,000;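 active = diaphorase activity raised at least twofold by the compound at 20 µM; inactive = activation factor below 2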
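Test system: Clostridium kluyveri diaphorase, purified enzyme; input: enzyme 0.07 U/mL final; buffer or medium: 50 mM HEPES pH 7.4 with 4.542 mM MgCl2, 0.005% Tween 20; also added: 0.114 mM NADH and 0.1 mM resazurin, final amounts; schedule: 16 min enzyme reaction, ambient temperature; technique: fluorescence of resorufin, 544 nm excitation, 590 nm emission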
WT yeast gro inh: growth inhibition of WT yeast, mitochondrial fusion screen. inhibition, % at 10 µM. AID 1362. mitochondrial fusion phenotypic screen, WT strain. hit rate 2.1% among 190,000; in the data active = inhibition above about 58%; tested in S. cerevisiae
ROMK mod: modulators of human ROMK potassium channel | Tet-inducible ROMK, thallium flux fluorescence; actives lie on both sides | B-score at 10 µM | hit rate 2% among 130,000;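 active = signal ratio slope over the read window, or its plate-corrected B-score, at least 3 SD from the plate mean, either direction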;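 also: B-score of the F/F0 ratio slope over 7 to 12 s after thallium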
L major viab: Leishmania major promastigote growth inhibition; Leishmania major promastigotes, resazurin fluorescence viability; inhibition, % at 10 µM; hit rate 9% among 200,000; AID 1063; in the data active = inhibition above about 50%;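 also: promastigotes grown with compound for 44 hours at 28 °C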
Diaph inh CS: inhibits diaphorase or chemically oxidizes, flagging diaphorase assay artifacts; diaphorase resazurin-to-resorufin fluorescence, NADH, 16 min; bacterial (C. kluyveri) enzyme, not human; inhibition, % at 20 µM; hit rate 0.69% among 190,000;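 active = primary screen inhibition at 20 µM above a set limit, cut at about 50% in these data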;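 also: plate controls were DMSO with full reaction for no effect and wells lacking NADH for full effect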
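Detection: fluorescence of resorufin formed from resazurin, Ex 544/Em 590 nm; test system: Clostridium kluyveri diaphorase enzyme; amount: 0.14 U/mL diaphorase, enzyme working solution; times: 16-min room-temperature incubation before reading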
* hit, by the source's call; i = inactive; . = no result given. Sampled rows, rich in hits. Any-hit rate of the full collection: about 12%.

SMILES	KCC2 mod	Diaph act CS	WT yeast gro inh	ROMK mod	L major viab	Diaph inh CS
Cc1cc(C)c(S(=O)(=O)Cc2ccccc2)c(=O)[nH]1	0.46	1.1	12	0.013	-5	-12
CC(Nc1cccc(F)c1)C(=O)Nc1ccc(S(N)(=O)=O)cc1 (stereo not drawn)	1.8	0.9	5	-0.15	10	6
c1ccc(C(c2nnnn2C2CCCC2)N2CCCCCC2)nc1 (stereo not drawn)	0.0032	0.9	-1	.	0	10
O=C(CSc1nc(-c2ccccc2)nc2c1Cc1ccccc1O2)Nc1ccc(C(=O)O)cc1	-0.85	0.6	-7	1.3	-11	42
CC1CCCN(CC(O)COc2ccc(Cl)cc2)C1 (stereo not drawn)	.	0.8	-21	.	91*	17
COc1cc(/C=N/c2oc(-c3ccccc3)cc2C#N)ccc1O	.	0.8	18	.	-2	22
Fc1ccccc1NC(=S)N/N=C/c1ccccc1Br	6.2*	0.9	29	0.8	-3	14
CSC(=S)N/N=C/c1ccccc1	170*	0.3	50	6.2*	31	73*
O=C(NCc1cn(-c2ccccc2)nc1-c1ccccc1)c1cc([N+](=O)[O-])cc([N+](=O)[O-])c1	1.2	1	0	.	100*	0
COC(=O)CNC(=O)Cn1ccc2ccccc2c1=O	-1.1	0.9	.	.	-10	11
O=C(CSC(=S)N1CCCCC1)N1N=CCC1c1ccccc1 (stereo not drawn)	-0.74	1	2	-0.91	51*	-1
CCOC(=O)N1CCC(NC(=S)Nc2ccc3nc(N4CCN(C)CC4)cc(C)c3c2)CC1	-0.4	1	-5	0.31	16	-3
CCn1c(=O)cc(SCC(=O)N2CCOCC2)c2ccccc21	.	1	0	-0.69	-2	-4
CCOc1ccc(C(=O)OCCCN(C)C)cc1	0.67	0.9	-6	0.61	-4	6
Cc1cc(/C=C(\C#N)C(=O)NCc2cccs2)c(C)n1-c1ccccc1F	-0.19	0.8	9	.	13	16
Cc1ccc(Nc2nnc(SCC(=O)Nc3cccnc3Cl)s2)cc1C	-2.4	0.7	43	-0.22	83*	29
O=c1[nH]c2cc(NCCO)c([N+](=O)[O-])cc2[nH]1	0.19	1	-14	-0.26	1	1
CCN(CCNC(=O)c1cccc(N2CCCC2=O)c1)c1ccccc1	-0.41	0.9	-5	0.47	-1	10
CC1CCC(C(C)C)C(OCC(O)CN2CCCC(C)C2)C1 (stereo not drawn)	0.83	0.9	19	-1.9	92*	13
Cc1ccsc1/C=N/NC(=O)CO	.	1	-2	-0.79	-1	2
CN(CC(=O)Nc1ccc(OC(F)(F)F)cc1)C1CCCCC1	0.15	0.9	-8	-0.22	-2	12
O=C1CC(=C2c3ccccc3-c3ccccc32)C(=O)N1CCN1CCN(c2ccccc2)CC1	-0.066	.	.	-0.2	6	.
COc1ccc(-n2c3c(c(=O)[nH]c2=O)C(C(F)(F)F)(C(F)(F)F)N=C(CC(C)C)N3)cc1	.	1	-3	-0.98	-1	4
Cc1cc2ncn(CCOc3ccccc3C#N)c2cc1C	-2	1	12	-2.2	6	-5
Cc1cccc(NC(=S)N(CCN(C)C)Cc2cc3cccc(C)c3[nH]c2=O)c1	-0.03	0.9	-1	-2.6	95*	11
SMILES	KCC2 mod	Diaph act CS	WT yeast gro inh	ROMK mod	L major viab	Diaph inh CS
CN(C)Cc1ccccc1Sc1cccc2ccccc12	0.19	0.9	24	-0.95	97*	13
CCOC(=O)C1=C(c2ccccc2)NC(=S)NC1c1ccc(Cl)c([N+](=O)[O-])c1 (stereo not drawn)	0.16	0.9	1	0.031	58*	12
O=C(NC12CC3CC(CC(C3)C1)C2)c1ccc(-c2cccc(Cl)c2)o1	-0.2	0.8	66*	.	22	19
COc1ccc(/C=N/N(Cc2ccccc2)c2ccccc2)cc1O	0.69	0.9	83*	-0.2	3	14
Cc1ccnc(NC(c2ccsc2)c2ccc3ccc(C)nc3c2O)c1 (stereo not drawn)	2.5	0.8	-7	-1.2	5	20
Cc1cccc(-n2c(SCC(=O)NCc3ccc4c(c3)OCO4)nc3ccccc3c2=O)c1	1.2	1	-8	.	96*	4
Clc1ccc(C[n+]2cc(-c3ccccc3)n3c2CCCCC3)c(Cl)c1	-0.93	0.9	17	.	100*	9
CCCC1=C(C(=O)OCC)C(c2c(C)nn(-c3ccccc3)c2Cl)C(C#N)=C(N)O1 (stereo not drawn)	.	0.9	36	-0.37	8	7
COc1ccc(NC(=S)N(Cc2ccccn2)Cc2ccccc2Cl)cc1	-0.23	0.9	75*	0.12	37	14
O=C(CN1CCN(Cc2ccccc2Cl)CC1)N/N=C/C=C/c1ccccc1[N+](=O)[O-]	-0.45	0.9	6	-0.45	-4	11
CC(=O)c1ccc(NC(=O)CSc2nccn2CCc2ccccc2)cc1	.	0.9	0	-1.6	-3	13
Fc1ccc(NCc2cn3ccccc3n2)cc1	.	0.9	6	.	4	9
Cc1cc(NC(=O)CSc2nc3cc(C(=O)NCCCOC(C)C)ccc3c(=O)n2Cc2ccco2)no1	-0.034	1	-2	0.57	0	3
Cc1cc(=O)n2ccccc2c1C#N	.	0.9	-17	-0.67	7	7
CCCS(=O)(=O)c1c(S(=O)(=O)CCC)c2c(C)cccn2c1C(=O)OC	0.15	0.9	-9	.	-4	13
COc1ccc(C)cc1NC(=O)CNc1ccccc1CN(C)C1CCCCC1	-0.27	0.8	8	-1.6	43	16
CC(C)c1ccccc1NC(=O)COC(=O)c1ccc(Cl)c(S(=O)(=O)N2CCCCCC2)c1	-1.2	0.8	-23	-0.44	60*	16
COCCNC(=S)Nc1ccc2nsnc2c1	0.27	0.5	1	-0.72	35	53*
CCN1CCc2nc3ccccc3c(C(=O)Nc3ccc(C#N)cc3)c2C1	0.043	1.1	-10	-0.13	2	-8
CCCCC(=O)Nc1cc(NC(=O)CC)ccc1Cl	0.9	0.9	-2	0.17	-3	14
COc1ccc(Cl)cc1NC(=S)NCCSc1ccc(C)cc1	0.56	1	78*	.	0	4
CCOC(=O)N1CCC(N2CCCC(CO)(Cc3ccccc3C)C2)CC1 (stereo not drawn)	0.98	0.8	27	-0.91	88*	19
